Source: ChEMBL document CHEMBL3259664, “Optimization of an imidazopyridazine series of inhibitors of Plasmodium falciparum calcium-dependent protein kinase 1 (PfCDPK1)” (J Med Chem, 2014)

How the values were obtained:
[1] = Metabolic stability in human liver microsomes assessed as compound remaining measured at […]; format: ADME; details: read-out: Stability
[2] = Metabolic stability in mouse liver microsomes assessed as compound remaining measured at 30 mins; format: ADME; details: read-out: Stability
[3] = Lipophilicity, log D of the compound; format: physicochemical; details: octanol/water
[4] = Total plasma concentration in NMRI mouse infected with Plasmodium berghei ANKA at 50 mg/kg, po qd administered on day 1 to 3 post infection measured at 1 hr post last dose; format: ADME, organism-based; set-up: dose 50 mg/kg, route oral
Procedure, shortened: (§1)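 4-day Peters test in groups of 3 mice infected iv on day 0. Oral dosing was 50 mg/kg once daily at 4, 24, 48 and 72 h post-infection. The monohydrochloride salt was dissolved in 30:70 EtOH/Tween-80 and diluted 10-fold with water. Blood was sampled for total plasma compound levels.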

[5] = Total plasma concentration in NMRI mouse infected with Plasmodium berghei ANKA at 50 mg/kg, po qd administered on day 1 to 3 post infection measured at 4 hrs post last dose; format: ADME, organism-based; set-up: dose 50 mg/kg, route oral; procedure, shortened: as §1
Rattus norvegicus [6] = assay: Half life in rat at […], iv; format: ADME, organism-based; set-up: dose 4.5 mg/kg, route intravenous; details: in vivo
Rattus norvegicus [7] = assay: Volume of distribution in rat at […], iv and 21 mg/kg, po; format: ADME, organism-based; details: in vivo
[8] = Oral bioavailability in rat at 21 mg/kg; format: ADME, organism-based; details: in vivo

Row | SMILES | remaining [1] [%] | remaining at 0.5 h [2] [%] | logD [3] | also measured
1 | N[C@H]1CC[C@H](Nc2ccc3ncc(-c4cnc(Nc5ccccn5)nc4)n3n2)CC1 | 99 | 93 | 1.1 | 
2 | N[C@H]1CC[C@H](Nc2ccc3ncc(-c4cnc(Nc5ncccc5F)nc4)n3n2)CC1 | 93 | 85 | 0.2 | 
3 | Cc1ccc(Nc2ncc(-c3cnc4ccc(N[C@H]5CC[C@H](N)CC5)nn34)cn2)nc1 | 92 | 100 | 1.1 | 
4 | N[C@H]1CC[C@H](Nc2ccc3ncc(-c4cnc(NCc5ccccn5)nc4)n3n2)CC1 | 95 | 95 | 0.4 | 
5 | Fc1cccnc1Nc1ncc(-c2cnc3ccc(N4CCNCC4)nn23)cn1 |  |  | 0.7 | 
6 | CN1CCN(c2ccc3ncc(-c4cnc(Nc5ncccc5F)nc4)n3n2)CC1 |  |  | 2.2 | 
7 | CN1CCC(Cc2ccc3ncc(-c4cnc(Nc5ncccc5F)nc4)n3n2)CC1 |  |  | 1.3 | 
8 | CN1CCC(Nc2ccc3ncc(-c4ccc(Nc5ncccc5F)cc4)n3n2)CC1 | 80 | 47 | 3.2 | concentration at 1 h [4]: 1660 ng/mL; concentration at 4 h [5]: 1460 ng/mL
9 | Fc1cccnc1Nc1ccc(-c2cnc3ccc(N[C@H]4CC[C@H](N5CCCC5)CC4)nn23)cc1 | 60 | 82 | 3.3 | 
10 | CN1CCC(Nc2ccc3ncc(-c4ccc(Nc5ncc(Cl)cc5F)cc4)n3n2)CC1 | 86 | 61 | 3.7 | 
11 | Cc1ccc(F)c(Nc2ccc(-c3cnc4ccc(NC5CCN(C)CC5)nn34)cc2)n1 | 77 | 52 | 3.5 | 
12 | CN1CCC(Nc2ccc3ncc(-c4ccc(Nc5ncc(F)cc5F)cc4)n3n2)CC1 | 78 | 58 | 3.7 | 
13 | CN1CCC(Nc2ccc3ncc(-c4ccc(Nc5cccc(C(F)(F)F)n5)cc4)n3n2)CC1 | 80 | 73 | 3.4 | 
14 | Cc1ccc(F)c(Nc2ccc(-c3cnc4ccc(N[C@H]5CC[C@H](N)CC5)nn34)cc2)n1 | 83 | 90 | 2.2 | 
15 | CN1CCC(Nc2ccc3ncc(-c4ccc(Nc5ncccc5F)cc4)n3n2)CC1.Cl |  |  |  | t1/2 (Rattus norvegicus [6]): 4 h; Vd (Rattus norvegicus [7]): 8 L/kg; bioavailability [8]: 70%
16 | Fc1cccnc1Nc1ncc(-c2cnc3ccc(NC4CCNC4)nn23)cn1 (racemic) |  |  | 0.4 | 
17 | CN1CCC(Nc2ccc3ncc(-c4cnc(Nc5ncccc5F)nc4)n3n2)C1 (racemic) |  |  | 1.5 | 
18 | CN1CCC(Oc2ccc3ncc(-c4cnc(Nc5ncccc5F)nc4)n3n2)C1 (racemic) |  |  | 1.5 | 

The next lines start with results.

Row | remaining [1] [%] | remaining at 0.5 h [2] [%] | logD [3] | SMILES | also measured
19 | 89 | 92 | 1.6 | N[C@H]1CC[C@H](Nc2ccc3ncc(-c4cnc(Nc5ccccc5)nc4)n3n2)CC1 | 
20 | 69 | 93 | 1.6 | N[C@H]1CC[C@H](Nc2ccc3ncc(-c4cnc(Nc5ncc(C(F)(F)F)cc5F)nc4)n3n2)CC1 | 
21 | 98 | 85 | 1.4 | CN1CCC(Nc2ccc3ncc(-c4cnc(Nc5ncccc5F)nc4)n3n2)CC1 | 
22 | 77 | 57 | 3.1 | CN1CCC(Nc2ccc3ncc(-c4ccc(Nc5ncccc5F)nc4)n3n2)CC1 | 
23 |  |  | 2.5 | Cc1ccc2ncc(-c3cnc(Nc4ncccc4F)nc3)n2n1 | 
24 |  |  | 2.9 | Fc1cccnc1Nc1ncc(-c2cnc3ccc(NCCN4CCOCC4)nn23)cn1 | 
25 |  |  | 1.6 | CN1CCN(CCNc2ccc3ncc(-c4cnc(Nc5ncccc5F)nc4)n3n2)CC1 | 
26 |  |  | 1.5 | Fc1cccnc1Nc1ncc(-c2cnc3ccc(NCCN4CCCC4)nn23)cn1 | 
27 |  |  | 3.2 | Fc1cccnc1Nc1ncc(-c2cnc3ccc(N[C@H]4CC[C@H](N5CCOCC5)CC4)nn23)cn1 | 
28 |  |  | 1.9 | Fc1cccnc1Nc1ncc(-c2cnc3ccc(N[C@H]4CC[C@H](N5CCCC5)CC4)nn23)cn1 | 
29 |  |  | 1.5 | CN1CCC(Oc2ccc3ncc(-c4cnc(Nc5ncccc5F)nc4)n3n2)CC1 | 
30 | 71 | 88 | 2.8 | Fc1cccnc1Nc1ccc(-c2cnc3ccc(N[C@H]4CC[C@H](N5CCCC5)CC4)nn23)cn1 | 
31 | 81 | 85 | 3.7 | CN1CCC(Nc2ccc3ncc(-c4ccc(Nc5ccc(C(F)(F)F)cn5)cc4)n3n2)CC1 | 
32 | 68 | 87 | 2 | N[C@H]1CC[C@H](Nc2ccc3ncc(-c4ccc(Nc5ncc(F)cc5F)cc4)n3n2)CC1 | 
33 | 77 | 57 | 3.1 | N[C@H]1CC[C@H](Nc2ccc3ncc(-c4ccc(Nc5ncc(Cl)cc5F)cc4)n3n2)CC1 | 
